Bioassay records from PubChem.
b-catenin transl – modulators of beta-catenin nuclear translocation | HeLa beta-catenin nuclear translocation, immunofluorescence imaging | nuclear translocation activity, % at 5 µM | 190,000 compounds, 0.3% hits | AID 1665;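 active = nuclear translocation activity above 50% at 5 µM, with a well cell count of 50 or more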;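 note: per-cell ratio of nuclear to cytoplasmic median beta-catenin stain intensity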
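Test system: human HeLa cells, native beta-catenin. Compound dosing: 5 µM primary single dose, 0.1% DMSO, 0.02–20 µM confirmation series. Incubation: compound exposure 24 h at 37°C. Detection: beta-catenin immunostaining with DAPI counterstain, 20x imaging, 6 fields/well. Read-out basis: Nuclear/cytoplasmic beta-catenin signal ratio, % activation.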
Yeast lifespan up – yeast lifespan extension; S. cerevisiae growth with nicotinamide, OD615; deaD strain in restrictive glucose medium; inhibition of the nicotinamide effect, % at 10 µM; 130,000 compounds, 0.68% hits;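 active = inhibition above a set limit, placed 3 SD over the median of all compounds, cut at about 26% in these data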
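Test system: DeaD-strain S. cerevisiae / Buffer or medium: restrictive glucose medium / Also added: nicotinamide 1.5 mM / Doses: one concentration, 10 µM, DMSO 0.25% / Schedule: 48 h at 30 °C / Signal: OD615 measurement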
RAM network inh – blocks the yeast RAM network; S. cerevisiae dse1pr::URA3 reporter, 5-FOA growth OD615, 2 d; analog-sensitive cbk1-as2 kinase mutant strain; inhibition, % at 50 µM; 190,000 compounds, 1.8% hits;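 active = inhibition above a set limit, 3 SD over mean compound inhibition, cut at about 8.4% in these data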;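 note: inhibition rescues growth on 5-FOA so higher OD means more RAM inhibition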
Yeast growth inh – reduces growth of yeast BB579 in restrictive medium | 140,000 compounds, 0.51% hits | AID 804 | inhibition, % at 10 µM | S. cerevisiae BB579 growth, OD615, 48 h;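 active = inhibition above a set limit, 3 SD over the mean compound inhibition, cut at about 44% in these data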
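Assay system: S. cerevisiae DeaD strain BB579 yeast. Medium: CSMM-D restrictive synthetic medium containing dextrose (glucose). Times: 4 h cell preincubation, 48 h compound exposure, 30 °C humidified. Signal: OD615 turbidity measurement. Benchmarks: positive control amphotericin B 10 µg/mL.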
Efa HMGR inh – inhibitors of class II HMG-CoA reductase from Enterococcus faecalis. purified E. faecalis HMGR, NADPH absorbance 340 nm kinetic. inhibition, % at 10 µM. 190,000 compounds, 0.41% hits. AID 1066;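 active = inhibition above a set limit, the median over all tested compounds plus 3 SD, cut at about 9.5% in these data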;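 note: enzyme runs in reverse so mevalonate oxidation gives rising NADPH absorbance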
MT stabilize HCS – microtubule stabilization, imaging screen; AID 2205; HeLa tubulin immunostaining HCS, 24 h; share of cells brighter than vehicle mean+2SD; 200,000 compounds, 0.83% hits; % tubulin-high responders, % at 10 µM;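 active = plate Z-score above 3 for both tubulin-high and condensed-nucleus cell shares, with cell loss under 80%, at 10 µM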;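 note: anti alpha tubulin signal scored within the nucleus-defined area of each cell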
Hits are given with their value; n = inactive; x = not tested or not shown. In the library only some 3.5% were active in any assay of this set; here they are far more common.

SMILES	b-catenin transl	Yeast lifespan up	RAM network inh	Yeast growth inh	Efa HMGR inh	MT stabilize HCS
N/C(Cc1ccc([N+](=O)[O-])cc1)=N\OC(=O)COc1cccc2ccccc12	n	n	10	n	n	n
Cc1cccc(C(=O)Oc2csc(=S)n2C(=O)c2cccc(C)c2)c1	n	x	n	44	n	n
CC(=O)Nc1ccc(C(=O)OC2CCCCC2=O)cc1 (stereo not drawn)	x	n	n	n	n	n
CCC(=O)c1ccc(Oc2ccc(C(=O)c3ccc(C)cc3)cc2[N+](=O)[O-])cc1	n	n	11	n	n	n
CCC(CC)NC(=O)c1cc([N+](=O)[O-])ccc1N1CCOCC1	n	n	n	n	n	n
O=[N+]([O-])c1cc(C2Nc3cccc4cccc(c34)N2)ccc1Cl	x	n	11	n	n	n
O=C(/C=C(\O)c1ccc(Cl)cc1)C(=O)NNC(=O)C(O)(c1ccccc1)c1ccccc1	n	62.5	n	n	n	n
COc1cc(NS(=O)(=O)c2ccc(OC)c(C)c2C)c(OC)cc1Cl	81	n	n	n	n	39
CCOc1ccc(-n2c(C)c(C(C)=O)c3cc(OCC(N)=O)ccc32)cc1	n	x	n	x	n	n
Cc1cc(N=Nc2ccccc2)c(NCC(O)C(O)C(O)CO)cc1C (stereo not drawn)	n	x	10	x	n	n
CCOc1ccc(-c2cc(CCCC(=O)Nc3cccc(OC)c3)no2)cc1	100	n	n	n	n	23
NC(=O)c1nn(CC(=O)Nc2ccc3c(c2)OCO3)cc1[N+](=O)[O-]	n	x	n	x	n	n
COC(=O)c1ccc(Sc2ccc(C)cc2)c(N)c1	n	n	n	n	n	n
COc1ccc(C(=O)N/C(=C\c2cn(S(=O)(=O)N(C)C)c3ccccc23)C(=O)NC(C)C)cc1	n	x	9.3	x	n	n
Cc1cccc(OCCn2c(=S)[nH]c3ccccc32)c1	n	x	n	n	11	n
O=C(C[n+]1ccc(Cc2ccccc2)cc1)Nc1ccccc1	n	x	n	x	n	n
O=C(CSc1nnc(SCc2ccccc2)s1)N/N=C/C=C\c1ccco1	n	n	11	n	n	n
COc1ccc(N(C(=O)c2ccccc2C)S(=O)(=O)c2cccs2)cc1	98.7	n	n	n	n	15.5
Cc1ccc(N2C(=O)C3C(C2=O)N2C(c4cccs4)C4C(=O)N(c5ccc(C)cc5)C(=O)C4N2C3c2cccs2)cc1 (stereo not drawn)	n	n	8.6	n	n	n
COc1cc(CNc2ccc(C)c(C)c2)cc(OC)c1OC	107.2	n	n	n	n	n
O=C1NCCCC1C(=O)N/N=C/c1cccc(Cl)c1 (stereo not drawn)	n	x	x	x	x	x
COc1ccc(NC(=S)N(Cc2cccnc2)Cc2cc3cc(OC)c(OC)cc3[nH]c2=O)cc1	n	x	8.6	x	n	n
Cc1nc(/C=C/c2ccccc2)[nH]c(=O)c1-c1ccccc1	n	n	n	n	n	9.2
CCOC(=O)c1nn(-c2ccccc2)c2nnc(Cc3ccccc3)c(=O)n12	n	31.6	n	n	n	n
CCCCCc1ccc(OCCCC[n+]2ccc(C)cc2)c(CCCCC)c1	n	x	n	x	n	x
SMILES	b-catenin transl	Yeast lifespan up	RAM network inh	Yeast growth inh	Efa HMGR inh	MT stabilize HCS
CCOC(=O)Cn1ncn(-c2ccc(OC(F)(F)F)cc2)c1=O	n	x	n	x	n	n
CN(C(=O)C(Cl)Cl)C1CC2C=CC1C2 (stereo not drawn)	n	x	x	x	x	x
COc1ccc(O[C@H]2C=C[C@@H](c3ccccc3)O[C@@H]2COC(=O)CC/C(C)=N/O[C@@H](C)c2cn([C@H](CO)Cc3ccccc3)nn2)cc1	x	n	10.6	n	n	n
Cc1noc(NS(=O)(=O)c2ccc(N/C=C/C(=O)c3ccncc3)cc2)c1C	n	n	n	n	n	n
Cc1ccc(S(=O)(=O)Nc2ccccc2/C=N/c2nc3ccccc3n2C(C)C)cc1	n	53	n	n	n	n
O=C(O)c1ccc(COc2ccccc2/C=C2\NC(=O)N(Cc3ccc(F)cc3)C2=O)cc1	n	x	n	x	10.9	n
COc1ccccc1/C=C/C(=O)c1cc(Br)ccc1OC(=O)c1ccco1	x	x	x	x	x	n
COc1nccnc1NS(=O)(=O)c1ccc(NC(=O)c2cccc(C)c2)cc1	n	x	n	x	n	n
Cc1nc(C(=O)O)nn1-c1cc(Cl)ccc1Cl	n	x	n	x	n	n
CCOC(=O)c1ccc(N=c2sc(C(=O)OC)cc(=O)n2Cc2ccco2)cc1	n	n	8.6	n	n	n
O=C(NN1CCOCC1)NC12CC3CC(CC(C3)C1)C2	n	x	x	x	x	x
CC(C)C1Oc2cc3oc(=O)ccc3cc2C1=O (stereo not drawn)	n	x	n	x	n	n
Cc1cc(C)c(CSc2ncnc3nc[nH]c23)c(C)c1	56	x	n	x	n	n
O=C(OCc1cccc([N+](=O)[O-])c1)c1ccc2ccccc2n1	n	x	9.6	x	n	n
O=C1C2C(c3ccccc3)C=CC(c3ccccc3)C2C(=O)N1c1ccccn1 (stereo not drawn)	n	30.1	n	n	n	n
Cc1ccccc1Cn1ccc(NC(=O)CCSc2nc(-c3ccco3)cc(C(F)(F)F)n2)n1	x	n	n	n	n	n
CCCCCc1ccc(OCCCC[n+]2ccccc2)c(CCCCC)c1	n	x	n	x	n	28
CC(c1ccccn1)N(Cc1ccco1)C(=S)Nc1cccc(F)c1 (stereo not drawn)	n	x	n	x	n	n
O=S(=O)(c1cc(-c2nnc(-c3ccc(Br)cc3)o2)ccc1Br)N1CCCCCC1	n	x	n	n	n	43
O=C(c1ccco1)N(Cc1ccc([N+](=O)[O-])cc1)c1ccc(Cl)cc1	n	n	n	n	n	n
NC(=O)c1ccc(Br)c(S(=O)(=O)N2CCCCC2)c1	n	n	n	n	n	n
NC(N)=N/N=C/c1ccc(OS(=O)(=O)c2ccccc2)cc1	n	x	n	x	n	9.2
COc1ccc2nc(SCCC(=O)O)cc(C)c2c1	n	x	x	x	x	x
CC1CCCCN1C(=S)Nc1ccc2nc3n(c(=O)c2c1)CCCCC3 (stereo not drawn)	x	56	n	n	n	n
CCOc1ccc(/C=C/C(=O)c2cc(Br)ccc(=O)c2O)cc1	n	n	n	93	n	n
SMILES	b-catenin transl	Yeast lifespan up	RAM network inh	Yeast growth inh	Efa HMGR inh	MT stabilize HCS
O=S(=O)(Nc1ccc(-n2cccc2)cc1)c1ccc(Cl)cc1Cl	n	n	n	74	n	n
O=C(Nc1ccc(S(=O)(=O)Nc2nccs2)cc1)c1cnc(Cl)c(Cl)c1	n	x	x	x	x	x
CC(Oc1cc(F)ccc1[N+](=O)[O-])C(=O)N(C)CC(=O)Nc1ccccc1C(F)(F)F (stereo not drawn)	n	x	n	x	n	n
COc1ccc(NC(=O)Cn2nnc(C(=O)Nc3ccccc3C)c2N)cc1	n	x	n	x	n	n
CC1(C)CC(=O)c2c(O)cc(OCc3ccc(Br)cc3)cc2O1	x	n	8.7	n	n	n
CN(C[C@H](Cc1ccccc1)N(CCN(CCc1ccccc1)N=O)N=O)N=O	n	x	n	x	n	n
